Among the data in ChEMBL document CHEMBL1629705, “PSI-7851, a pronucleotide of beta-D-2'-deoxy-2'-fluoro-2'-C-methyluridine monophosphate, is a potent and pan-genotype inhibitor of hepatitis C virus replication” (Antimicrob Agents Chemother, 2010) are IC50 values, retold here.

In this assay the target is T1, DNA polymerase subunit gamma-1 (Homo sapiens, UniProt P54098).
T1 sequence (P54098 whole entry): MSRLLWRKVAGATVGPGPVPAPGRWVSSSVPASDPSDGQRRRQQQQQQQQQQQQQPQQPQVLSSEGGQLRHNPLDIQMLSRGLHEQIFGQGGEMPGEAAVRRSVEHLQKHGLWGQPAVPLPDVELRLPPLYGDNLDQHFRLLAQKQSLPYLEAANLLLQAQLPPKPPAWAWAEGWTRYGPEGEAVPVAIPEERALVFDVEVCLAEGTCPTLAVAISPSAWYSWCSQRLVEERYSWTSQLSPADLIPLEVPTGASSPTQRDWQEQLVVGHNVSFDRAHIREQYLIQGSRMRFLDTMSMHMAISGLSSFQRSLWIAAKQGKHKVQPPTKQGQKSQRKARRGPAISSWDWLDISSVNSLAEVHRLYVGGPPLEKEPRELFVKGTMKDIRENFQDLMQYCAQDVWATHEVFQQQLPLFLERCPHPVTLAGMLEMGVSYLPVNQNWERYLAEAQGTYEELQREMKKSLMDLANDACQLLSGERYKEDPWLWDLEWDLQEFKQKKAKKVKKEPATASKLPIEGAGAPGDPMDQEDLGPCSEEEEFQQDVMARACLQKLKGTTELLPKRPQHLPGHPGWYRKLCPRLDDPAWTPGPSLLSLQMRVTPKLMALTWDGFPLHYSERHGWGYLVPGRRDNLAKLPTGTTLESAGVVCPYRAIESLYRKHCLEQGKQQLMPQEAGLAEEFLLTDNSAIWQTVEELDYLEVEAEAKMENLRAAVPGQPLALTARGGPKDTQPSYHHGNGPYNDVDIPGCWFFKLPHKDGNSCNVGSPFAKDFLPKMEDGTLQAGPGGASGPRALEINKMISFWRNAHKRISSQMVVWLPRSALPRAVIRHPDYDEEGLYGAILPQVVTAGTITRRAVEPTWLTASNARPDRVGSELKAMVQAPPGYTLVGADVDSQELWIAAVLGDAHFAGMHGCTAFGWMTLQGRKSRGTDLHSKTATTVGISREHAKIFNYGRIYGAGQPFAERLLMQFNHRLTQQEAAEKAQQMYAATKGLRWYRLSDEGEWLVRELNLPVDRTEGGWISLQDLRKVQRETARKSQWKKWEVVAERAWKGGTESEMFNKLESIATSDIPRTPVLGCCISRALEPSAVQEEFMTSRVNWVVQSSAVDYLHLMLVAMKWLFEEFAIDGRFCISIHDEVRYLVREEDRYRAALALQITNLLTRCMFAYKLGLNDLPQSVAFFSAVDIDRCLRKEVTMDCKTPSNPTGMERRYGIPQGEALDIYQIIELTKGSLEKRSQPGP
Kind of assay: Inhibition of human DNA polymerase gamma assessed as incorporation of [alpha-32P]dCTP up to 1mM preincubated for 30 mins by whatman DE81 paper binding assay. In outline:
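Human DNA polymerase α (20 μg/ml) or γ (50 μg/ml) in 50 mM Tris pH 7.5, 50 mM NaCl, activated calf thymus DNA, 20 μM each dNTP, [α-32P]dCTP, 5 mM MgCl2. Nucleotide inhibitor up to 1 mM. 37°C, quenched with EDTA at 30 min. Product measured by DE81 paper binding; IC50 by nonlinear fit.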

SMILES strings stand for the structures. Some results are limits rather than exact numbers.

The term IC50 denotes the concentration needed to halve the response being measured. Take `C[C@@]1(F)[C@H](O)[C@@H](COP(=O)(O)OP(=O)(O)OP(=O)(O)O)O[C@H]1n1ccc(=O)[nH]c1=O` [GS-461203]: the concentration for half-maximal inhibition (IC50) is > 1000 µM.
